{"source": "ChEMBL document CHEMBL4351006", "about": "“A new exploration towards aminothiazolquinolone oximes as potentially multi-targeting antibacterial agents: Design, synthesis and evaluation acting on microbes, DNA, HSA and topoisomerase IV” (Eur J Med Chem, 2019)", "key": {"Staphylococcus aureus [1]": {"system": "Staphylococcus aureus", "experiment": "Antibacterial activity against Staphylococcus aureus assessed as reduction in bacterial cell viability incubated for 24 hrs by two fold serial dilution method", "format": "functional", "method_in_brief": "(§1)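 Broth two-fold serial dilution run to CLSI guidelines. Chloromycin, norfloxacin and fluconazole served as reference drugs.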"}, "Staphylococcus aureus [2]": {"system": "Staphylococcus aureus", "experiment": "Antibacterial activity against Staphylococcus aureus ATCC 29213 assessed as reduction in bacterial cell viability incubated for 24 hrs by two fold serial dilution method", "format": "functional", "details": "ATCC 29213, 24 h", "method_in_brief": "as §1"}, "Enterococcus faecalis": {"system": "Enterococcus faecalis", "experiment": "Antibacterial activity against Enterococcus faecalis assessed as reduction in bacterial cell viability incubated for 24 hrs by two fold serial dilution method", "format": "functional", "method_in_brief": "as §1"}, "Escherichia coli [3]": {"system": "Escherichia coli", "experiment": "Antibacterial activity against Escherichia coli assessed as reduction in bacterial cell viability incubated for 24 hrs by two fold serial dilution method", "format": "functional", "method_in_brief": "as §1"}, "Candida albicans [4]": {"system": "Candida albicans", "experiment": "Antifungal activity against Candida albicans assessed as reduction in fungal cell viability incubated for 24 hrs by two fold serial dilution method", "format": "functional", "method_in_brief": "as §1"}, "Aspergillus fumigatus [5]": {"system": "Aspergillus fumigatus", "experiment": "Potency index, ratio of MIC of fluconazole to MIC of compound for antifungal activity against Aspergillus fumigatus assessed as reduction in […] incubated for 24 hrs by two fold serial dilution method", "format": "functional"}, "Klebsiella pneumoniae": {"system": "Klebsiella pneumoniae", "experiment": "Antibacterial activity against Klebsiella pneumoniae assessed as reduction in bacterial cell viability incubated for 24 hrs by two fold serial dilution method", "format": "functional", "method_in_brief": "as §1"}, "Aspergillus fumigatus [6]": {"system": "Aspergillus fumigatus", "experiment": "Antifungal activity against Aspergillus fumigatus assessed as reduction in fungal cell viability incubated for 24 hrs by two fold serial dilution method", "format": "functional", "method_in_brief": "as §1"}, "Pseudomonas aeruginosa [7]": {"system": "Pseudomonas aeruginosa", "experiment": "Antibacterial activity against Pseudomonas aeruginosa ATCC 27853 assessed as reduction in bacterial cell viability incubated for 24 hrs by two fold serial dilution method", "format": "functional", "details": "ATCC 27853, 24 h", "method_in_brief": "as §1"}, "Staphylococcus aureus [8]": {"system": "Staphylococcus aureus", "experiment": "Antibacterial activity against methicillin resistant Staphylococcus aureus N315 assessed as reduction in bacterial cell viability incubated for 24 hrs by two fold serial dilution method", "format": "functional", "details": "N315, 24 h", "method_in_brief": "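MIC by two-fold serial dilution following CLSI, with chloromycin and norfloxacin as reference drugs.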"}, "Candida albicans [9]": {"system": "Candida albicans", "experiment": "Antifungal activity against Candida albicans ATCC 90023 assessed as reduction in fungal cell viability incubated for 24 hrs by two fold serial dilution method", "format": "functional", "details": "ATCC 90023, 24 h", "method_in_brief": "as §1"}, "Escherichia coli [10]": {"system": "Escherichia coli", "experiment": "Antibacterial activity against Escherichia coli ATCC 25922 assessed as reduction in bacterial cell viability incubated for 24 hrs by two fold serial dilution method", "format": "functional", "details": "ATCC 25922, 24 h", "method_in_brief": "as §1"}, "Acinetobacter baumannii": {"system": "Acinetobacter baumannii", "experiment": "Antibacterial activity against Acinetobacter baumannii assessed as reduction in bacterial cell viability incubated for 24 hrs by two fold serial dilution method", "format": "functional", "method_in_brief": "as §1"}, "Candida tropicalis": {"system": "Candida tropicalis", "experiment": "Antifungal activity against Candida tropicalis assessed as reduction in fungal cell viability incubated for 24 hrs by two fold serial dilution method", "format": "functional", "method_in_brief": "as §1"}, "Staphylococcus aureus [11]": {"system": "Staphylococcus aureus", "experiment": "Antibacterial activity against Staphylococcus aureus ATCC 25923 assessed as reduction in bacterial cell viability incubated for 24 hrs by two fold serial dilution method", "format": "functional", "details": "ATCC 25923, 24 h", "method_in_brief": "as §1"}, "Candida parapsilosis": {"system": "Candida parapsilosis", "experiment": "Antifungal activity against Candida parapsilosis ATCC 22019 assessed as reduction in fungal cell viability incubated for 24 hrs by two fold serial dilution method", "details": "Lodderomyces parapsilosis, ATCC 22019, 24 h"}, "Pseudomonas aeruginosa [12]": {"system": "Pseudomonas aeruginosa", "experiment": "Antibacterial activity against Pseudomonas aeruginosa assessed as reduction in bacterial cell viability incubated for 24 hrs by two fold serial dilution method", "format": "functional", "method_in_brief": "as §1"}, "Staphylococcus aureus [13]": {"system": "Staphylococcus aureus", "experiment": "Antibacterial activity against methicillin resistant Staphylococcus aureus assessed as fold change after 16 serial passages at 0.5 times of MIC incubated for 12 hrs by sequential passaging method", "format": "functional"}}, "data": [{"molecule": "CCn1cc(-c2csc(N)n2)c(=O)c2cc(F)c(N3CCN(C/C(C)=N/NC(N)=O)CC3)cc21", "values": [{"measurement": "MIC", "setting": "Staphylococcus aureus [1]", "value": 263, "unit": "µM"}, {"measurement": "MIC", "setting": "Staphylococcus aureus [2]", "value": 263, "unit": "µM"}, {"measurement": "MIC", "setting": "Enterococcus faecalis", "value": 526, "unit": "µM"}, {"measurement": "MIC", "setting": "Escherichia coli [3]", "value": 263, "unit": "µM"}, {"measurement": "MIC", "setting": "Candida albicans [4]", "value": 526, "unit": "µM"}, {"measurement": "Ratio", "setting": "Aspergillus fumigatus [5]", "value": 3}, {"measurement": "MIC", "setting": "Klebsiella pneumoniae", "value": 526, "unit": "µM"}, {"measurement": "MIC", "setting": "Aspergillus fumigatus [6]", "value": 263, "unit": "µM"}, {"measurement": "MIC", "setting": "Pseudomonas aeruginosa [7]", "value": 132, "unit": "µM"}, {"measurement": "MIC", "setting": "Staphylococcus aureus [8]", "value": 66, "unit": "µM"}, {"measurement": "MIC", "setting": "Candida albicans [9]", "value": 132, "unit": "µM"}, {"measurement": "MIC", "setting": "Escherichia coli [10]", "value": 263, "unit": "µM"}, {"measurement": "MIC", "setting": "Acinetobacter baumannii", "value": 263, "unit": "µM"}, {"measurement": "MIC", "setting": "Candida tropicalis", "value": 132, "unit": "µM"}, {"measurement": "MIC", "setting": "Staphylococcus aureus [11]", "value": 132, "unit": "µM"}, {"measurement": "MIC", "setting": "Candida parapsilosis", "value": 66, "unit": "µM"}, {"measurement": "MIC", "setting": "Pseudomonas aeruginosa [12]", "value": 263, "unit": "µM"}]}, {"molecule": "CCn1cc(C(=O)O)c(=O)c2cc(F)c(N3CCNCC3)cc21", "note": "[NORFLOXACIN]", "values": [{"measurement": "MIC", "setting": "Staphylococcus aureus [1]", "value": 6, "unit": "µM"}, {"measurement": "MIC", "setting": "Staphylococcus aureus [2]", "value": 3, "unit": "µM"}, {"measurement": "MIC", "setting": "Enterococcus faecalis", "value": 13, "unit": "µM"}, {"measurement": "MIC", "setting": "Escherichia coli [3]", "value": 50, "unit": "µM"}, {"measurement": "fold change (FC)", "setting": "Staphylococcus aureus [13]", "value": 16}, {"measurement": "MIC", "setting": "Klebsiella pneumoniae", "value": 13, "unit": "µM"}, {"measurement": "MIC", "setting": "Pseudomonas aeruginosa [7]", "value": 2, "unit": "µM"}, {"measurement": "MIC", "setting": "Staphylococcus aureus [8]", "value": 25, "unit": "µM"}, {"measurement": "MIC", "setting": "Escherichia coli [10]", "value": 25, "unit": "µM"}, {"measurement": "MIC", "setting": "Acinetobacter baumannii", "value": 25, "unit": "µM"}, {"measurement": "MIC", "setting": "Staphylococcus aureus [11]", "value": 3, "unit": "µM"}, {"measurement": "MIC", "setting": "Pseudomonas aeruginosa [12]", "value": 6, "unit": "µM"}]}]}
